Data on one molecule can be found in ChEMBL document CHEMBL3526142, “Biotransformation of a novel antimitotic agent, I-387, by mouse, rat, dog, monkey, and human liver microsomes and in vivo pharmacokinetics in mice” (Drug Metab Dispos, 2011).

The structures appear in SMILES notation.

A short description of data set [1]: AUC (infinity) in ICR mouse at 1 mg/kg, ip by LC-MS/MS analysis. It counts as ADME, organism-based. Also on record: time infinity, dose 1 mg/kg, route intraperitoneal. The following applies: plasma. In short, it runs like this: (§1)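 Male ICR mice (5–6 weeks, 20–25 g), single doses of 1, 5 or 15 mg/kg in 10% DMSO/PEG300, given iv by tail vein, ip, or orally by gavage. Three to four mice per time point, euthanized under isoflurane, blood drawn from posterior vena cava. Plasma protein precipitated with acetonitrile containing internal standard, then LC-MS/MS (MRM m/z 388.2→192). Noncompartmental analysis of mean concentration-time data, AUCinf by trapezoidal rule with extrapolation, CL = dose/AUCinf, Cmax read from the curve. F = (AUCnon-iv × dose iv)/(AUCiv × dose non-iv). n = 3 per dose group.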

Data set [2] in a line: Metabolic stability in human liver microsomes assessed as half life during phase 1 at 0.5 uM by LC-MS/MS analysis in presence of 3 mM NADPH and absence of UDPGA. The following applies: read-out: alphat1/2. It counts as ADME. The essentials: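 Pooled liver microsomes (1 mg/ml) incubated with 0.5 µM substrate and 3 mM NADPH in 65 mM potassium phosphate, pH 7.4, 1% methanol, at 37°C. The phase I+II set also had 5 mM UDPGA, 5 mM D-saccharolactone, 50 µg/ml alamethicin and 3 mM MgCl2. Stopped at 10–90 min with cold acetonitrile plus internal standard. Parent remaining by LC-MS/MS relative to time 0. t1/2 from a two-parameter single exponential decay fit; n = 2–3.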

For data set [3], the system named is Liver microsome. The data set can be described thus: Drug level in rat liver microsomes assessed as compound retention time treated with 0.5 uM I-387 after 2 hrs by LC-MS/MS analysis. The format is ADME. The essentials:
(§2)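 Pooled liver microsomes (1 mg/ml protein) incubated with 0.5 µM substrate and 3 mM NADPH in 65 mM potassium phosphate, pH 7.4, 1% methanol, at 37°C for 2 h. Stopped with ice-cold acetonitrile containing internal standard, centrifuged. Supernatant analysed by LC-MS/MS on a C18 column, 15-min gradient, with product ion scans for metabolite identification.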
A general note: Liver microsomes are a subcellular fraction often used to study metabolism.

Data set [4] in a line: Mean residence time (infinity) in ICR mouse at 15 mg/kg, iv by LC-MS/MS analysis. The format is ADME, organism-based. Details: dose 15 mg/kg, route intravenous. The conditions noted are these: in vivo. The essentials: as §1
Data set [5] in a line: Cmax in ICR mouse at 5 mg/kg, iv by LC-MS/MS analysis. The format is ADME, organism-based. The following applies: in vivo. Details: dose 5 mg/kg, route intravenous. In short, it runs like this: as §1
A short description of data set [6]: AUC (infinity) in ICR mouse at 1 mg/kg, po via gavage by LC-MS/MS analysis. It counts as ADME, organism-based. Also on record: time infinity, dose 1 mg/kg, route oral. The following applies: plasma. The essentials:
as §1

The nature of data set [7]: Terminal half life in ICR mouse at 5 mg/kg, ip by LC-MS/MS analysis. It counts as ADME, organism-based. Also on record: dose 5 mg/kg, route intraperitoneal. The following applies: in vivo, read-out: beta t1/2 (converted). The essentials:
(§3)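 Male ICR mice (20–25 g) given the compound intraperitoneally or by gavage in 10% DMSO/PEG300. Three to four mice were sacrificed per time point and plasma collected from the vena cava. Plasma was precipitated with acetonitrile containing internal standard and analysed by LC-MS/MS. Noncompartmental analysis of mean concentration-time data: terminal t1/2 = ln2/λz; Tmax by inspection; n = 3/dose group.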

The nature of data set [8]: Clearance in ICR mouse at 5 mg/kg, iv by LC-MS/MS analysis. The following applies: in vivo. Details: dose 5 mg/kg, route intravenous. It counts as ADME, organism-based. The essentials:
as §1

The nature of data set [9]: Clearance in ICR mouse at 1 mg/kg, iv by LC-MS/MS analysis. The format is ADME, organism-based. The following applies: in vivo. Details: dose 1 mg/kg, route intravenous. The essentials:
as §1

Data set [10] in a line: Tmax in ICR mouse at 1 mg/kg, ip by LC-MS/MS analysis. The format is ADME, organism-based. Details: dose 1 mg/kg, route intraperitoneal. The conditions noted are these: in vivo. In short, it runs like this:
as §3

Data set [11] in a line: Mean residence time (infinity) in ICR mouse at 15 mg/kg, po via gavage by LC-MS/MS analysis. The format is ADME, organism-based. Details: dose 15 mg/kg, route oral. The conditions noted are these: in vivo. In short, it runs like this: as §1
Data set [12] is described as follows: Terminal half life in ICR mouse at 15 mg/kg, ip by LC-MS/MS analysis. Details: dose 15 mg/kg, route intraperitoneal. The format is ADME, organism-based. The conditions noted are these: in vivo, read-out: beta t1/2 (converted). In short, it runs like this:
as §3

Data set [13] is described as follows: Bioavailability in ICR mouse at 5 mg/kg, ip by LC-MS/MS analysis. The conditions noted are these: in vivo. It counts as ADME, organism-based. In short, it runs like this: as §1
Data set [14] is described as follows: AUC (infinity) in ICR mouse at 5 mg/kg, ip by LC-MS/MS analysis. It counts as ADME, organism-based. Details: time infinity, dose 5 mg/kg, route intraperitoneal. The following applies: plasma. In short, it runs like this:
as §1

The nature of data set [15]: AUC (infinity) in ICR mouse at 15 mg/kg, iv by LC-MS/MS analysis. The format is ADME, organism-based. Details: time infinity, dose 15 mg/kg, route intravenous. The following applies: plasma. The essentials: as §1
Data set [16] is described as follows: Metabolic stability in monkey liver microsomes assessed as half life during phase 1 at 0.5 uM by LC-MS/MS analysis in presence of 3 mM NADPH and absence of UDPGA. The format is ADME, Macaca mulatta. The conditions noted are these: rhesus monkey, read-out: alphat1/2. The essentials:
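Pooled liver microsomes at 1 mg/ml protein with 3 mM NADPH, 0.5 μM substrate in 65 mM potassium phosphate pH 7.4, 1% methanol, 37°C. Incubations stopped at 10, 20, 30, 60 and 90 min with ice-cold acetonitrile plus internal standard, then LC-MS/MS of parent remaining relative to time 0. Half-life from a two-parameter single exponential decay fit; n = 2 to 3.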

A short description of data set [17]: Tmax in ICR mouse at 15 mg/kg, ip by LC-MS/MS analysis. It counts as ADME, organism-based. Details: dose 15 mg/kg, route intraperitoneal. The conditions noted are these: in vivo. In short, it runs like this: as §3
Data set [18] can be described thus: Mean residence time (infinity) in ICR mouse at 1 mg/kg, po via gavage by LC-MS/MS analysis. The conditions noted are these: in vivo. Details: dose 1 mg/kg, route oral. The format is ADME, organism-based. In short, it runs like this: as §1
For data set [19], the system named is Liver microsome. The experiment in a line: Drug level in dog liver microsomes assessed as compound retention time treated with 0.5 uM I-387 after 2 hrs by LC-MS/MS analysis. It counts as ADME, Canis lupus familiaris. In short, it runs like this:
as §2

The nature of data set [20]: AUC (infinity) in ICR mouse at 15 mg/kg, ip by LC-MS/MS analysis. It counts as ADME, organism-based. Also on record: time infinity, dose 15 mg/kg, route intraperitoneal. The following applies: plasma. The essentials:
as §1

The nature of data set [21]: Terminal half life in ICR mouse at 5 mg/kg, iv by LC-MS/MS analysis. The format is ADME, organism-based. Also on record: dose 5 mg/kg, route intravenous. The conditions noted are these: in vivo, read-out: beta t1/2 (converted). In short, it runs like this:
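Tail-vein injection in male ICR mice (5–6 weeks), vehicle 10% DMSO in PEG300. Serial terminal sampling of 3–4 mice per time point, with posterior vena cava blood. Plasma was acetonitrile-precipitated and measured by LC-MS/MS. Noncompartmental analysis of mean data: t1/2 = ln2/λz, CL = dose/AUC_inf, Vd_ss = CL × MRT_inf; n = 3/dose group.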

A short description of data set [22]: Clearance in ICR mouse at 15 mg/kg, iv by LC-MS/MS analysis. It counts as ADME, organism-based. Details: dose 15 mg/kg, route intravenous. The conditions noted are these: in vivo. In short, it runs like this: as §1
Data set [23] is described as follows: Cmax in ICR mouse at 5 mg/kg, ip by LC-MS/MS analysis. It counts as ADME, organism-based. The following applies: in vivo. Also on record: dose 5 mg/kg, route intraperitoneal. In short, it runs like this:
as §1

Usually AUC(0-inf) stands for the area under the concentration-time curve extrapolated to infinity. What is called MRT inf is the average time that molecules of a dose stay in the body. Usually Cmax stands for the peak of the concentration-time curve. One may read the clearance as the volume of plasma or blood freed of the substance per unit of time. Broadly, the Tmax is the time at which the peak concentration occurs. A word on the bioavailability: it is the share of a dose that reaches the circulation, judged against a reference dose that is usually intravenous. For `COc1cc(C(=O)c2cccc(-c3cc4ccccc4[nH]3)c2)cc(OC)c1OC`, the AUC(0-inf) is 400 ng·h/mL in data set [1]; 148 ng·h/mL in [6]; 3750 ng·h/mL in [14]; 13400 ng·h/mL in data set [15]; 12600 ng·h/mL in [20]. Further, the half-life at 0.5 µM in [2] stood at 24 min; in data set [16] it was 15 min. For the same molecule, the Retention_time in the data set with Liver microsome [3] and with Liver microsome [19] was 11.3 min throughout. In addition, the MRT inf in [4] is 8.8 h; in data set [11] it was 8.9 h; in [18], 9 h. For the same molecule, the values for the Cmax in data set [5] and in data set [23] were 2860 ng/mL and 1440 ng/mL, respectively. In addition, the values for the half-life in [7], in data set [12] and in data set [21] were 294 min, 498 min and 258 min, respectively. Besides, the clearance was 22 mL/min/kg in data set [8], 27 mL/min/kg in [9] and 19 mL/min/kg in data set [22]. Moreover, the Tmax is 5 min in [10] and 10 min in data set [17]. In addition, the bioavailability in data set [13] is 95%.
